Test results published in PubChem BioAssay AID489030 (Sanford-Burnham Center for Chemical Genomics, 2010).
The whole screen tested about 330,000 compounds, of which about 2,400 (0.73%) were called active. This excerpt belongs to a sample that is enriched for actives. A number with no mark means an inactive call. Rule for the calls: active = inhibition of at least 40% at 20 µM; inactive = the rest.

target: Apoptotic protease-activating factor 1 (Homo sapiens) (UniProt O14727); assay: inhibitors of human Apaf-1 apoptosome, primary screen, biochemical, DEVD-Rh110 fluorescence, uHTS (AID 489030); details: reconstituted apoptosome caspase-3 activity, at 20 µM, stronger effect = higher value;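 note: plate controls were DMSO wells for no effect and DEVD-CHO caspase inhibitor wells for full effect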
Outline: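 Assay system: Apoptosome proteins | Medium: pH 7.5 Hepes buffer with CHAPS, BSA, DTT | Also added: Cytochrome c and DEVD-Rh110 substrate | Times: 30 min plus 50 min, RT | Detection: Rhodamine 110 fluorescence at Ex 480/Em 540 nm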

Sequence of Apoptotic protease-activating factor 1 (Homo sapiens) (O14727 whole entry, looked up): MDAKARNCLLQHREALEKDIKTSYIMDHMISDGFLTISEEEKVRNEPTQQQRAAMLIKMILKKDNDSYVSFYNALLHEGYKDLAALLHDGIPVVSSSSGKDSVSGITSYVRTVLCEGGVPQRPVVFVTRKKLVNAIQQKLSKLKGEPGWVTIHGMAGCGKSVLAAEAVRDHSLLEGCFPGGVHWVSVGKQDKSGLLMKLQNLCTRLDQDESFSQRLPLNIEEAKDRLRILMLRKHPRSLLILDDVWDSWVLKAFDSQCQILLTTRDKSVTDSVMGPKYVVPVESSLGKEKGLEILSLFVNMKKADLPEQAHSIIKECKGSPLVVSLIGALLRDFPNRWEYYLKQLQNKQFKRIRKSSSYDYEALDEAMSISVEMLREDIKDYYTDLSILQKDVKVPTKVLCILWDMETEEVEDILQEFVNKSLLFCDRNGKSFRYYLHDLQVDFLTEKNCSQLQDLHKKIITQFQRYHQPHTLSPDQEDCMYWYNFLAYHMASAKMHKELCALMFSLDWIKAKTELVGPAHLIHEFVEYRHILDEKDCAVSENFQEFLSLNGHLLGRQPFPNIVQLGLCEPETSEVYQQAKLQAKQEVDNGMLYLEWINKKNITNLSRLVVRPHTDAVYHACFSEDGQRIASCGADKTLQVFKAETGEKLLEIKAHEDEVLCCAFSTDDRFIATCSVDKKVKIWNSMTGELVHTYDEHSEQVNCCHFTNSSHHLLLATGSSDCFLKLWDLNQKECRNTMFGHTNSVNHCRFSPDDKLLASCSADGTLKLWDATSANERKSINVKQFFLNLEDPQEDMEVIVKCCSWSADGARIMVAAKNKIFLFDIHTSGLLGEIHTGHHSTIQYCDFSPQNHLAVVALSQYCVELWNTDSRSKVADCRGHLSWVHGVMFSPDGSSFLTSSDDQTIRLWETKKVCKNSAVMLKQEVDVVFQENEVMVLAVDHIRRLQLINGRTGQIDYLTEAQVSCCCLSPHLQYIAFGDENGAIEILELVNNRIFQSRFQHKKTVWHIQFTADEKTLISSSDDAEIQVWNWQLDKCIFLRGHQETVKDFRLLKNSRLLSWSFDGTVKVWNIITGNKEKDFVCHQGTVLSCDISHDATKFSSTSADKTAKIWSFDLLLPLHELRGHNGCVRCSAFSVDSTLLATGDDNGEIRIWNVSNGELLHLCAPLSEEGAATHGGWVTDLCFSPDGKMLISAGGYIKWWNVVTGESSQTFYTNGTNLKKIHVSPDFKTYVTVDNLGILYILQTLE

Point of comparison: CCC(CO)Oc1cc(NC(=O)c2ccc(Cl)cc2)c2ncn(C(C)C)c2c1 (stereo unspecified), inhibition 11.6%. Against it:
- CCCCc1nnc(NC(=O)CSc2nc(N)cc(=O)[nH]2)s1 — higher, 20.3%
- COC(=O)c1ccccc1NC(=O)CN(Cc1ccccc1)S(C)(=O)=O — lower, -17.6%
- COc1ccc(NC(=O)CN(C)S(=O)(=O)c2ccccc2)cc1OC — lower, -3.33%
- CCCCN(C(=O)C1=NN(c2cc(C)ccc2C)C(=O)CC1)c1c(N)n(CCC)c(=O)[nH]c1=O — lower, -17%
- CC1CC(=O)Nc2ccccc2N1S(=O)(=O)c1cccs1 (stereo unspecified) — lower, -4.75%
- CC1CC(C)(C)NC(=S)N1CCC(=O)N1CCN(Cc2ccccc2)CC1 (stereo unspecified) — lower, -1.32%
- COC(=O)c1noc(C)c1-c1ccnn1C(=O)c1ccc(Cl)cc1 — lower, 10.5%
- COc1ccc2sc(N(CCCN(C)C)C(=O)c3ccc(S(=O)(=O)N(C)C4CCCCC4)cc3)nc2c1 — higher, 24%
- CN(C)CCCN(C(=O)c1ccc(S(=O)(=O)N2CCCc3ccccc32)cc1)c1nc2ccc(F)cc2s1 — higher, 23.6%
- C#CCOCCOCCOCCNc1nc(N2CCN(C(=O)[C@H](CCCCN)n3cc([C@@H](N)C(C)CC)nn3)CC2)nc(N2CCN(C(=O)[C@H](Cc3ccc(O)cc3)n3cc([C@@H](N)C(C)CC)nn3)CC2)n1 (stereo partly specified) — lower, -9.37%
- CC1(C)CC(=O)C2=C(C1)NCN(CCCN1CCOCC1)C2 — lower, 4.48%
- CCc1nc(C)ccc1OCC(=O)N(CC)CC — lower, -18.1%
- CN(C)CCOc1ccc(Cl)cc1C(C)(C)C — lower, 4.15%
- CCOc1ccc(C(=O)CCN2CCOCC2)cc1 — lower, 2.64%
- CC(OC(=O)c1ccc(NS(=O)(=O)c2ccc3[nH]c(=O)[nH]c3c2)cc1)C(=O)Nc1cccc(Cl)c1Cl (stereo unspecified) — higher, 14%
- CCC(C)Sc1nc2c(c(=O)[nH]c(=O)n2C)n1CC(O)COc1cccc2ccccc12 (stereo unspecified) — higher, 22.5%
- Cc1cc(C)c(NC(=O)C[N+](C)(C)CC(O)COc2cccc3ccccc23)c(C)c1 (stereo unspecified) — higher, 12.4%
- CCCCn1c(N)c(N(CCOC)C(=O)c2cccc(OCc3ccccc3)c2)c(=O)[nH]c1=O — lower, 0.864%
- COc1cccc(OCc2nnc3n2N=C(c2ccccc2)C(CC(=O)O)S3)c1 (stereo unspecified) — lower, -0.294%
- CCCCOc1ccc(NC(=O)CSCC(=O)OCC)cc1 — lower, -4.3%
- CCOC(=O)COn1c(=O)c(-c2ccc(OCC)cc2)[n+]([O-])c2ccccc21 — lower, 9.6%
- Cc1cccc(/C(N)=N/OC(=O)c2ccccc2Cl)c1 — lower, 11.3%
- CCOC(=O)c1sc(C)c2c1NC(C)(c1cccc3ccccc13)NC2=O (stereo unspecified) — higher, 28%
- COC(=O)c1nn(-c2cccc(Cl)c2)ccc1=O — lower, -6.21%
- CN(CCc1cn[nH]c1)C(=O)CC1C(=O)NCCN1Cc1cccc(Oc2ccccc2)c1 (stereo unspecified) — higher, 13%
- COc1cccc(S(=O)(=O)NCc2ccc(C(=O)NCc3ccccn3)cc2)c1 — lower, 4.94%
- COCCNC(=O)c1snc2ccc(Cl)cc12 — lower, -26%
- CCCNC(=O)Nc1ccccc1C(=O)Nc1ccc(OC)cc1 — lower, 11.1%
- O=C1CSc2ccc(C(=O)NCc3ccccn3)cc2N1 — lower, -4.15%
- O=C(O)c1ccc(NC(=O)c2ccc(COc3ccc(Cl)cc3)o2)cc1 — lower, 3.81%
- Cn1c(=O)n(C)c2cc(NS(=O)(=O)c3ccc(F)cc3)ccc21 — lower, 1.91%
- Cc1cccc(C)c1Nc1nnc(SCC(=O)NCCCN2CCCC2=O)s1 — lower, -3.15%
- Cc1ccc(/C=C(\C#N)C(=O)Nc2cccc3ncccc23)o1 — lower, -6.14%
- O=C(Nc1cccnc1Cl)c1cc(-c2cccc(Cl)c2)on1 — lower, 3.02%
- C=C(C)CNc1cc(S(=O)(=O)N2CCOCC2)ccc1Oc1ccccc1 — higher, 24.2%
- CCCC[C@@H]1CN=C(N)N1CCCC — lower, 8.23%
- CCCC[C@@H]1CN=C(N)N1CCc1cccc(F)c1 — lower, 4.48%
- COc1ccccc1N=C1SC(C)CN1C(=O)C1CCC1 (stereo unspecified) — lower, 3.12%
- Cc1ccc(C)c(Cn2cnc3c(oc4ccccc43)c2=O)c1 — lower, -9.64%
- CCOC(=O)C1CCN(C(=O)c2ccccc2N(C)S(=O)(=O)c2ccccc2)CC1 — lower, 2.95%
- CCOC(=O)C1CCCN(C(=O)c2cccc(S(=O)(=O)N3CCOCC3)c2)C1 (stereo unspecified) — lower, -8.74%
- CC(C)[C@@H](NC(=O)OC(C)(C)C)C(=O)NCC1CCC(C(=O)N[C@@H](Cc2ccccc2)C(=O)O)CC1 (stereo partly specified) — lower, 2.34%
- CCCCC(=O)Nc1ccc(C(=O)Nc2cc(C(F)(F)F)ccc2Cl)cc1 — higher, 37.6%
- ON=C1/C(=N\O)CC2(C/C1=N/O)OCCO2 — lower, -16%
- CN(C(=O)CN1C(=O)CCSc2ccc(S(=O)(=O)N3CCCC3)cc21)c1ccccc1 — lower, -2.73%
- CCC(CO)Oc1cc(NCc2ccccc2)c2ncn(C3CCCC3)c2c1 (stereo unspecified) — higher, 32.6%
- CCC(CO)Oc1cc(NC(=O)c2cccc3ccccc23)c2ncn(C(C)C)c2c1 (stereo unspecified) — higher, 29.6%
- CCC(CO)Oc1cc(NC(=O)c2cccc(F)c2)c2ncn(C(C)C)c2c1 (stereo unspecified) — higher, 17.6%
- COc1ccc(N2CCN(CCNC(=O)c3nnc(Cc4c(F)cccc4Cl)o3)CC2)cc1 — lower, -8.42%
- Cn1c(=O)c2c(nc(N3CCOCC3)n2CCNC2=NCCC2)n(C)c1=O — lower, 9.61%
- O=C(c1ccccc1)c1cccn1CC(=O)N1CCN(c2ccc(F)cc2)CC1 — lower, 5.66%
- Cc1nc(N)[nH]c(=O)c1Oc1cccc(C(F)(F)F)c1 — lower, -9.16%
- COc1ccc(C(CNC(=O)c2ccc(NS(=O)(=O)c3ccc(F)c(C)c3)cc2)N(C)C)cc1 (stereo unspecified) — higher, 26%
- CC(=O)c1ccc(S(=O)(=O)Nc2ccc(C(=O)NCC(c3ccccc3)N(C)C)cc2)cc1 (stereo unspecified) — lower, -18.1%
- CCOC(=O)C1CCN(S(=O)(=O)c2c(C)noc2C)CC1 — lower, 1.33%
- C=CCNc1nc(N)c(C(=C(C#N)C#N)c2ccccc2)s1 — lower, 10.1%
- O=C(NCCCNCc1ccccc1)c1ccc(/C=N/O)nc1 — lower, 6.05%
- COc1ccc(CNC(=O)c2ccc(NS(=O)(=O)c3ccc4[nH]c(=O)[nH]c4c3)cc2)cc1OC — lower, 8.25%
- COC(=O)c1ccccc1NC(=O)CN(Cc1ccc(Cl)cc1)S(C)(=O)=O — lower, -4.4%
- N#CCc1c(C#N)c(N)nc(N2CCCC2)c1C#N — lower, -2.29%
- Nc1nc(NCC(=O)O)nc(N2CCCCCC2)c1[N+](=O)[O-] — lower, -0.54%
- COc1nc(NC2CCCCC2)nc(N2CCCCCC2)n1 — higher, 15.5%
- O=C(O)COCC(=O)NCc1csc2ccc(Cl)cc12 — lower, -14.6%
- CCOc1ccc(Br)cc1S(=O)(=O)Nc1ccc(S(=O)(=O)Nc2cc(C)on2)cc1 — lower, 9.47%
- CCCS(=O)(=O)C(=C1Nc2ccccc2N1)S(=O)(=O)CCC — lower, 8.61%
- CCCC(NS(=O)(=O)c1ccc(OC)cc1)C(=O)O (stereo unspecified) — lower, -6.54%
- COc1ccc(S(=O)(=O)NCCCc2ccccc2)cc1 — lower, -8.3%
- CCOC(=O)c1cnc(SC)nc1Sc1ccc(Cl)cc1Cl — higher, 14%
- O=C(c1cnccn1)N1CCN(S(=O)(=O)c2cccc(Cl)c2)CC1 — lower, -4.31%
- Cc1ccc(C(C)C)cc1OCC(=O)Nc1ccccc1N1CCCC1 — higher, 16.1%
- O=C(CN1CCN(C2CCCCC2)CC1)Nc1ccccc1N1CCCCC1 — lower, 6.34%

In the case of COc1ccc(NC(=O)CN(Cc2ccccc2)S(C)(=O)=O)cc1OC, the inhibition is reported as 40.8% (active).
CC1CC(=S)Nc2ccccc2N1Cc1ccccc1 (stereo unspecified) was tested, and the inhibition was 41.4% (active).
For CN(C)CCCN(C(=O)c1ccc(S(=O)(=O)N2CCCCCC2)cc1)c1nc2ccc(Br)cc2s1, the inhibition was 60.4% (active).
For CCC(C)(C)c1ccc(OCC(=O)N(C)C)c(C(C)(C)CC)c1, the inhibition was 56.5% (active).
With CC(C)c1ccccc1OCC(O)CN(CC(O)COc1cccc2ccccc12)C(C)C (stereo unspecified) the inhibition was 57.3% (active).
CCCCCCCCCCOC(=O)Cn1c(COc2ccc(C)cc2)[n+](C)c2ccccc21 was tested, and the inhibition was 77.7% (active).
CCCCCCCCCCOC(=O)Cn1c(COc2cccc(OC)c2)[n+](C)c2ccccc21 was tested, and the inhibition was 65.3% (active).
With O=C(NCc1ccccn1)c1ccc2nc(-c3ccco3)c(-c3ccco3)nc2c1 the inhibition was 60.6% (active).
For COCCNC(=O)Nc1ccc2nc(-c3ccco3)c(-c3ccco3)nc2c1, the inhibition was 64.8% (active).
In the case of O=C(O)c1cc(Cl)c(Cl)cc1C(=O)Nc1cccc2ncccc12, the inhibition is reported as 80.4% (active).
In the case of CCCC[C@@H]1CN=C(N)N1CCc1cc(C(F)(F)F)cc(C(F)(F)F)c1, the inhibition is reported as 52.3% (active).
CCOC(=O)C1CCN(C(=O)c2cccc(S(=O)(=O)N(CC)c3ccccc3)c2)CC1 was tested, and the inhibition was 45.2% (active).
For CCCCN(CCCC)CCC(O)c1cc2c(Cl)cc(Cl)cc2c2cc(C(F)(F)F)ccc12 (stereo unspecified), the inhibition was 48.9% (active).
In the case of CC(C)n1cnc2c(NCc3ccccc3)cc(N[C@@H](CO)Cc3ccccc3)cc21, the inhibition is reported as 94.5% (active).
In the case of CC(C)n1cnc2c(NCc3ccccc3)cc(OCC3CCN(C)CC3)cc21, the inhibition is reported as 96.4% (active).
In the case of COc1ccc(C(CNC(=O)c2ccc(S(=O)(=O)Nc3ccccc3F)cc2)N(C)C)cc1 (stereo unspecified), the inhibition is reported as 56.5% (active).
In the case of N#Cc1c(N2CCCCC2)nc(N)c2c(N)nc(SCC(=O)O)cc12, the inhibition is reported as 96% (active).
For COc1ccc(S(=O)(=O)/N=C2\C=C(NS(=O)(=O)c3ccccc3)C(=O)c3ccccc32)cc1, the inhibition was 79.2% (active).
With CN1CCN(c2ccccc2NC(=O)COc2ccc(C3CCCCC3)cc2)CC1 the inhibition was 43.6% (active).
